According to publication PMC13386513 (Journal of medicinal chemistry, 2025):

Legend:
SH-SY5Y cells = assay: Cytotoxicity of the ligands alone, cell viability; format: cell-based; settings: 8 μM
[1] = system: ATF4, CHOP, GADD34, TRB3 expression in SH-SY5Y cells; assay: qRT-PCR of ER stress-associated pro-apoptotic factors in p-tau-treated cells; format: cell-based, human; settings: p-tau 0.5 μM plus ligand 5 μM, 24 h
[2] = system: Xbp1s, P58ipk, ATF4 expression in SH-SY5Y cells; assay: qRT-PCR of ER stress response induced by tunicamycin or thapsigargin; format: cell-based, human; settings: 24 h
[3] = system: TNFα, IL1β, IRF3 expression in SH-SY5Y cells; assay: qRT-PCR of pro-inflammatory factors in p-tau-treated cells; format: cell-based, human; settings: p-tau 0.5 μM plus ligand 5 μM, 24 h
p-tau = p-tau (Homo sapiens, UniProt P10636); assay: Transmission electron microscopy of p-tau; settings: p-tau 10 μM, 24 h incubation, 37 °C, Tris pH 7.4
p-tau, sequence (P10636 1-412 isoform P10636-7): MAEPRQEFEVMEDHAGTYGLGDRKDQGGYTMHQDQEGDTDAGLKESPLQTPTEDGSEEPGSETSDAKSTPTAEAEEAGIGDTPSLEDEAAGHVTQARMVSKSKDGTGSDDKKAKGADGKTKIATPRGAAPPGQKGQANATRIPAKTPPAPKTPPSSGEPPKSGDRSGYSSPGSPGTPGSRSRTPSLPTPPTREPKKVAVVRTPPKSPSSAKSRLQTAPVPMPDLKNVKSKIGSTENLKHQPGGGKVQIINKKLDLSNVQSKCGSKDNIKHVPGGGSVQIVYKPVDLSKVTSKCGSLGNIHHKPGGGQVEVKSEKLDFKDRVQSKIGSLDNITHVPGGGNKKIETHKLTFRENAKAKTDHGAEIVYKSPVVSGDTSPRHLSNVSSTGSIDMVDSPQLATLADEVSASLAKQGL

[4] = system: p-tau-treated SH-SY5Y cells; assay: Cytoprotective activity against p-tau, cell viability; format: cell-based, human; settings: 0.5 μM p-tau overnight, compound 8 μM
In short: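 SH-SY5Y cells (passage 8–19; EMEM/F12, 10% FBS, 1% Pen-Strep) seeded 40,000/well in 24-well plates and grown overnight. Pretreated with test compound for 12 h, then exposed overnight to recombinant p-tau (E. coli BL21-expressed, heat-treated, TEV-cleaved). CCK-8 added for 2 h at 37 °C; OD read at 450 nm. Normalized to no-treatment mean; relative viability expressed against p-tau-only treatment.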

[5] = system: spliced Xbp1 mRNA, BiP, ERdj4 expression in SH-SY5Y cells; assay: qRT-PCR of ER stress markers and UPR mediators in p-tau-treated cells; format: cell-based, human; settings: p-tau 0.5 μM plus ligand 5 μM, 24 h
[6] = system: p-tau-treated SH-SY5Y cells; assay: Cell morphology by contrast microscopy; format: cell-based, human; settings: p-tau 0.5 μM plus ligand 1 5 μM, 24 h
heparanase = settings: previous report; cited from earlier work

Row | SMILES | cytotoxicity of the compound alone (SH-SY5Y cells) | expression of ATF4, CHOP, GADD34 and TRB3 [1] | Tg-induced ER stress response (Xbp1s, P58ipk, ATF4) ([2]; Tg 0.5 μM plus ligand 1 5 μM) | Tm-induced ER stress response (Xbp1s, P58ipk, ATF4) ([2]; Tm 5 μg/mL plus ligand 1 5 μM) | p-tau-induced inflammatory response (IL1β, TNFα, IRF3 expression) [3] | morphology of p-tau (TEM) (p-tau) | relative viability [4] | expression of spliced Xbp1 mRNA, BiP and ERdj4 (p-tau-induced ER stress response/UPR) [5] | cell density and morphology [6] | heparanase inhibition (heparanase)
1 | COC(=O)[C@]12CCC(C)(C)C[C@H]1C1=CCC3[C@@]4(C)CC[C@H](O[C@@H]5O[C@H](COS(=O)(=O)O)[C@@H](O[C@@H]6O[C@H](C(=O)O)[C@@H](O[C@H]7O[C@H](COS(=O)(=O)O)[C@@H](O)[C@H](O)[C@H]7NS(=O)(=O)O)[C@H](O)[C@H]6O)[C@H](O)[C@H]5NS(=O)(=O)O)C(C)(C)C4CC[C@@]3(C)C1(C)CC2 (stereo partly drawn) [Compound 1, 3β-(2-N-Sulfo-2-deoxy-6-O-sulfo-α-D-glucopyranosyl-(1 → 4)-β-D-glucopyranosyluronate-(1 → 4)-2-N-sulfo-2-deoxy-6-O-sulfo-β-D-glucopyranosyloxy)-methyloleanolate] | did not exhibit cytotoxicity | significantly lowered | failed to attenuate | failed to attenuate | able to protect cells | reorganization of p-tau from an amorphous structure into more ordered clusters | around 0.6 | strong protective effects | remarkably recovered cell density and morphology | –
2 | O=C(O)[C@H]1O[C@@H](O[C@H]2[C@H](O)[C@@H](NS(=O)(=O)O)[C@H](OCCNS(=O)(=O)O)O[C@@H]2COS(=O)(=O)O)[C@H](O)[C@@H](O)[C@@H]1O[C@H]1O[C@H](COS(=O)(=O)O)[C@@H](O)[C@H](O)[C@H]1NS(=O)(=O)O [Compound 2] | did not exhibit cytotoxicity | did not reduce | – | – | did not offer protection | – | 0.3 | did not offer protection | – | potent heparanase inhibitor
3 | COC(=O)[C@]12CCC(C)(C)C[C@H]1C1=CCC3[C@@]4(C)CC[C@H](O)C(C)(C)C4CC[C@@]3(C)C1(C)CC2 (stereo partly drawn) [OAME, oleanolic acid methyl ester, reference compound] | did not exhibit cytotoxicity | – | – | – | – | – | – | – | – | –
4 | CN1CCc2cccc3c2[C@H]1Cc1ccc(O)c(O)c1-3 [apomorphine, reference compound] | – | – | – | – | – | reorganization of p-tau from an amorphous structure into more ordered clusters | 0.7 | – | – | –
